From ChEMBL document CHEMBL3414514, “Synthesis and pharmacological evaluation of novel bisindole derivatives bearing oximes moiety: identification of novel proapoptotic agents” (Eur J Med Chem, 2015)
Activity calls are given as the source filed them. No cut-off for these calls is given here.

Key:
[1] = Cell cycle arrest in human T24 cells assessed as accumulation at S phase at 10 uM after 48 hrs by Rnase A/propidium iodide staining-based flow cytometry (reference value: 62%); assay type: functional; conditions: T-24
In short: (§1)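 T24 cells exposed to […] for 48 h, washed with ice-cold PBS, then fixed and permeabilized overnight in ice-cold 70% ethanol. RNase A (100 mg/mL) treatment at 37 C for 30 min, then PI staining (1 mg/mL) in the dark at 4 C for 30 min. Flow cytometry gave the percentage of cells in G1, S and G2 phase.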

[2] = Induction of apoptosis in human T24 cells assessed as caspase-9 upregulation at IC50 after 24 hrs by qRT-PCR analysis relative to control; assay type: functional, cell-based; conditions: T-24
T-24 [3] = assay: Induction of apoptosis in human T24 cells assessed as increase in caspase-3 protein expression at 20 uM after 6 to 24 hrs by Western blotting analysis; assay type: functional, cell-based
[4] = Cell cycle arrest in human T24 cells assessed as reduction in CDK2 level after 24 hrs by Western blotting analysis; assay type: functional, cell-based; conditions: T-24
In short: (§2)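 T24 cells treated at […] for 24 h and lysed in ice-cold RIPA buffer with protease inhibitors and NaF. Protein measured by Bradford; 30 micrograms per lane run on 12% SDS-PAGE and transferred to PVDF. Blocked 2 h at room temperature, primary antibody overnight at 4 C, HRP secondary (1:2000) 1 h, chemiluminescence detection.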

[5] = Induction of apoptosis in human T24 cells assessed as Bax upregulation after 24 hrs by qRT-PCR analysis; assay type: functional, cell-based; conditions: T-24
In short: (§3)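 T24 cells treated at […] for 24 h before RNA extraction. SYBR Green qRT-PCR with 500 nM primers: 2 min at 50 C, 10 min at 95 C, then 40 cycles of 15 s at 95 C and 1 min at 60 C. Expression by the ΔCt method against actin, normalized to untreated cells; run in triplicate.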

HUVEC = assay: Cytotoxicity against human HUVEC cells after 2 days by MTT assay; assay type: cell-based; conditions: 48 h
In short: (§4)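 Cells grown in medium with 10% heat-inactivated FBS at 37 C under 5% CO2. Compounds dissolved in medium with 1% DMSO; controls received 1% DMSO. After 2 days, MTT (10 mg/mL) added for 4 h, formazan dissolved in DMSO and absorbance read at 570/630 nm. Survival taken relative to negative control; IC50 by Bliss method (n = 5), at least three independent experiments.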

T-24 [6] = assay: Induction of apoptosis in human T24 cells assessed as cell budding at 5 to 20 uM after 24 hrs by AO/EB staining-based fluorescence microscopic analysis relative to control; assay type: functional
[7] = Induction of apoptosis in human T24 cells assessed as AIF upregulation at IC50 after 24 hrs by qRT-PCR analysis relative to control; assay type: functional, cell-based; conditions: T-24
[8] = Cell cycle arrest in human T24 cells assessed as accumulation at G2 phase at 20 uM after 48 hrs by Rnase A/propidium iodide staining-based flow cytometry (reference value: 3.58%); assay type: functional; conditions: T-24; in short: as §1
[9] = Cell cycle arrest in human T24 cells assessed as accumulation at G1 phase at 10 uM after 48 hrs by Rnase A/propidium iodide staining-based flow cytometry (reference value: 34.43%); assay type: functional; conditions: T-24; in short: as §1
[10] = Cell cycle arrest in human T24 cells assessed as reduction in Cyclin D1 level after 24 hrs by Western blotting analysis; assay type: functional, cell-based; conditions: T-24; in short: as §2
[11] = Induction of apoptosis in human T24 cells assessed as caspase-3 upregulation after 24 hrs by qRT-PCR analysis; assay type: functional, cell-based; conditions: T-24; in short: as §3
[12] = Induction of apoptosis in human T24 cells assessed as cytC upregulation at IC50 after 24 hrs by qRT-PCR analysis relative to control; assay type: functional, cell-based; conditions: T-24
[13] = Cell cycle arrest in human T24 cells assessed as increase in p27 level after 24 hrs by Western blotting analysis; assay type: functional, cell-based; conditions: T-24; in short: as §2
[14] = Induction of apoptosis in human T24 cells assessed as caspase-9 upregulation after 24 hrs by qRT-PCR analysis; assay type: functional, cell-based; conditions: T-24; in short: as §3
[15] = Induction of apoptosis in human T24 cells assessed as caspase-8 upregulation after 24 hrs by qRT-PCR analysis; assay type: functional, cell-based; conditions: T-24; in short: as §3
T-24 [16] = assay: Induction of apoptosis in human T24 cells assessed as necrotic cells at 20 uM after 24 hrs by annexin-V-FITC/propidium iodide staining-based flow cytometry (reference value: 1.66%); assay type: functional
T-24 [17] = assay: Induction of apoptosis in human T24 cells assessed as cytochrome C accumulation in cytosol at 20 uM after 6 to 24 hrs by Western blotting analysis; assay type: functional, cell-based
[18] = Cell cycle arrest in human T24 cells assessed as accumulation at G2 phase at 10 uM after 48 hrs by Rnase A/propidium iodide staining-based flow cytometry (reference value: 3.58%); assay type: functional; conditions: T-24; in short: as §1
T-24 [19] = assay: Induction of apoptosis in human T24 cells assessed as viable cells at 20 uM after 24 hrs by annexin-V-FITC/propidium iodide staining-based flow cytometry (reference value: 93.5%); assay type: functional; conditions: T-24, 24 h, read-out: Activity
MGC-803 = assay: Cytotoxicity against human MGC803 cells after 2 days by MTT assay; assay type: functional, cell-based; conditions: MGC-803, 48 h; in short: as §4
[20] = Induction of apoptosis in human T24 cells assessed as tp53 upregulation after 24 hrs by qRT-PCR analysis; assay type: functional, cell-based; conditions: T-24
T-24 [21] = assay: Induction of apoptosis in human T24 cells assessed as viable cells at 5 uM after 24 hrs by annexin-V-FITC/propidium iodide staining-based flow cytometry (reference value: 93.5%); assay type: functional; conditions: T-24, 24 h, read-out: Activity
T-24 [22] = assay: Induction of apoptosis in human T24 cells assessed as fragmented nuclei after 24 hrs by Hoechst 33258 staining-based fluorescence microscopic analysis relative to control; assay type: functional, cell-based
In short: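 T24 cells on cover slips treated at […] for 24 h; untreated cells as control. Fixed in 4% paraformaldehyde for 10 min, PBS washes, Hoechst 33258 for 5 min. Nuclei imaged by fluorescence microscopy, excitation 350 nm, emission 460 nm.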

T-24 [23] = assay: Induction of apoptosis in human T24 cells assessed as necrotic cells at 5 uM after 24 hrs by annexin-V-FITC/propidium iodide staining-based flow cytometry (reference value: 1.66%); assay type: functional
T-24 [24] = assay: Induction of apoptosis in human T24 cells assessed as membrane blebbing at 5 to 20 uM after 24 hrs by AO/EB staining-based fluorescence microscopic analysis relative to control; assay type: functional, cell-based
In short: (§5)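 T24 cells seeded at 5 × 10^4 cells/mL on cover slips. Medium was replaced with fresh medium containing 10% FBS and compound at 5, 10 or 20 µM for 24 h. Cover slips were inverted onto AO/EB stain and viewed by fluorescence microscopy. Live cells score uniform green, early apoptotic green-yellow, late apoptotic orange, and necrotic orange without condensed chromatin. Untreated cells served as control.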

[25] = Cell cycle arrest in human T24 cells assessed as accumulation at G1 phase at 5 uM after 48 hrs by Rnase A/propidium iodide staining-based flow cytometry (reference value: 34.43%); assay type: functional; conditions: T-24; in short: as §1
[26] = Cell cycle arrest in human T24 cells assessed as reduction in Cyclin E level after 24 hrs by Western blotting analysis; assay type: functional, cell-based; conditions: T-24; in short: as §2
T-24 [27] = assay: Induction of apoptosis in human T24 cells assessed as pycnosis at 5 to 20 uM after 24 hrs by AO/EB staining-based fluorescence microscopic analysis relative to control; assay type: functional, cell-based; in short: as §5

For COc1ccc2c(c1)/C(=N\O)C(c1c[nH]c3ccc(OC)cc13)=N2, the Activity [1] was 37.5%, the fold change (FC) [2] was 27.1 and the Activity (T-24 [3]) was “Active”. For the same molecule, the Activity [4] was “Dose-dependent effect”, the Activity [5] was “Dose-dependent effect” and the IC50 (HUVEC) was > 100 µM. For the same molecule, the Activity (T-24 [6]) was “Active”, the fold change (FC) [7] was 4.47 and the Activity [8] was 4.67%. For the same molecule, the Activity [9] was 57%, the Activity [10] was “Dose-dependent effect” and the Activity [11] was “Dose-dependent effect”. For the same molecule, the fold change (FC) [12] was 8.09, the Activity [13] was “Dose-dependent effect” and the Activity [14] was “Dose-dependent effect”. For the same molecule, the Activity [15] was “Dose-dependent effect”, the Activity (T-24 [16]) was 2.07% and the Activity (T-24 [17]) was “Active”. The Activity [18] was 5.47%, the viability at 20 µM (T-24 [19]) was 58.1% and the IC50 (MGC-803) was 7.66 µM. For the same molecule, the Activity [20] was “Dose-dependent effect”, the viability at 5 µM (T-24 [21]) was 85.9% and the Activity (T-24 [22]) was “Dose-dependent effect”. The Activity (T-24 [23]) was 1.18%, the Activity (T-24 [24]) was “Active” and the Activity [25] was 45%. The Activity [26] was “Dose-dependent effect” and the Activity (T-24 [27]) was “Active”.
